According to ChEMBL document CHEMBL4342503, “Diazabicyclooctane Functionalization for Inhibition of β-Lactamases from Enterobacteria” (2020):

Tests used:
[1] = Inhibition of TEM1 (unknown origin) expressed in Escherichia coli BL21 DE3 assessed as K2/Ki ratio using nitrocefin as substrate by spectrophotometry
Method in brief: (§1)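 His-tagged enzymes expressed in E. coli BL21(DE3) (IPTG 0.5 mM, 16°C, 18 h), purified by Ni-NTA and size exclusion in 25 mM Tris-HCl pH 7.5, 300 mM NaCl. Carbamoylation k2/Ki from progress curves, reporter nitrocefin 100 μM, 20°C, 100 mM MES pH 6.4; inhibitor up to 100 μM; ≥6 curves, ≥2 independent experiments.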

[2] = system: Escherichia coli; test: Antibacterial activity against Escherichia coli Top10 assessed as cefamandole MIC by CLSI protocol based method (reference value: 2 ug/ml); format: functional
Method in brief: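 Broth microdilution in cation-adjusted Mueller-Hinton broth following CLSI. Strain carries a β-lactamase gene cloned in pTRC-99k (kanamycin marker); preculture in BHI with IPTG (500 μM) and kanamycin (50 μg/ml); IPTG (500 μM) also in plates to induce enzyme. β-Lactam MIC read with or without inhibitor at fixed 15 μM (4 μg/ml for avibactam; clavulanate 4 μg/ml). Median of five biological repeats from two independent experiments.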

[3] = system: Escherichia coli; test: Antibacterial activity against Escherichia coli Top10 harboring TEM1 assessed as cefamandole MIC by CLSI protocol based method (reference value: 2048 ug/ml); format: functional
[4] = Inhibition of KPC-2 (unknown origin) expressed in Escherichia coli BL21 DE3 assessed as K2/Ki ratio using nitrocefin as substrate by spectrophotometry; method in brief: as §1
[5] = system: Escherichia coli; test: Antibacterial activity against Escherichia coli Top10 without harboring KPC-2 assessed as aztreonam MIC by CLSI protocol based method (reference value: 0.5 ug/ml); format: functional
[6] = system: Escherichia coli; test: Antibacterial activity against Escherichia coli Top10 harboring KPC-2 assessed as aztreonam MIC by CLSI protocol based method (reference value: 2048 ug/ml); format: functional
[7] = system: Enterobacter cloacae; test: Inhibition of Enterobacter cloacae CTX-M-15 expressed in Escherichia coli BL21 DE3 assessed as K2/Ki ratio using nitrocefin as substrate by spectrophotometry; method in brief: as §1
[8] = system: Escherichia coli; test: Antibacterial activity against Escherichia coli Top10 without harboring CTX-M-15 assessed as amoxicillin MIC by CLSI protocol based method (reference value: 8 ug/ml); format: functional
[9] = system: Escherichia coli; test: Antibacterial activity against Escherichia coli Top10 harboring CTX-M-15 assessed as amoxicillin MIC by CLSI protocol based method (reference value: 2048 ug/ml); format: functional
[10] = system: Enterobacter cloacae; test: Inhibition of Enterobacter cloacae AmpC expressed in Escherichia coli BL21 DE3 assessed as K2/Ki ratio using nitrocefin as substrate by spectrophotometry; method in brief: as §1
[11] = system: Escherichia coli; test: Antibacterial activity against Escherichia coli Top10 without harboring AmpC assessed as cefotaxime MIC by CLSI protocol based method (reference value: 0.125 ug/ml); format: functional
[12] = system: Escherichia coli; test: Antibacterial activity against Escherichia coli Top10 harboring AmpC assessed as cefotaxime MIC by CLSI protocol based method (reference value: 256 ug/ml); format: functional
[13] = Inhibition of OXA-48 expressed in Escherichia coli BL21 DE3 assessed as K2/Ki ratio using CENTA as substrate by spectrophotometry
Method in brief: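 OXA-48 expressed in E. coli BL21(DE3) (IPTG 0.5 mM, 16°C, 18 h), purified by Ni-NTA and size exclusion. Carbamoylation k2/Ki by spectrophotometric progress curves with CENTA 100 μM as reporter, 20°C, 100 mM MES pH 6.4; inhibitor up to 100 μM; ≥6 curves from ≥2 independent experiments.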

[14] = system: Escherichia coli; test: Antibacterial activity against Escherichia coli Top10 without harboring OXA-48 assessed as ertapenem MIC by CLSI protocol based method (reference value: < 0.03 ug/ml); format: functional
[15] = system: Escherichia coli; test: Antibacterial activity against Escherichia coli Top10 harboring OXA-48 assessed as ertapenem MIC by CLSI protocol based method (reference value: 8 ug/ml); format: functional
[16] = system: Bacteria; test: Inhibition of bacterial KPC-2 N132G mutant expressed in Escherichia coli BL21 DE3 assessed as K2/Ki ratio using nitrocefin as substrate by spectrophotometry; method in brief: as §1
[17] = system: Enterobacter cloacae; test: Inhibition of Enterobacter cloacae CTX-M-15 N132G mutant expressed in Escherichia coli BL21 DE3 assessed as K2/Ki ratio using nitrocefin as substrate by spectrophotometry; method in brief: as §1

Row | Structure (SMILES) | Ratio [1] [M⁻¹ s⁻¹] | MIC [2] [µg/mL] | MIC [3] [µg/mL] | Ratio [4] [M⁻¹ s⁻¹] | MIC [5] [µg/mL] | MIC [6] [µg/mL] | Ratio [7] [M⁻¹ s⁻¹] | MIC [8] [µg/mL] | MIC [9] [µg/mL] | Ratio [10] [M⁻¹ s⁻¹] | MIC [11] [µg/mL] | MIC [12] [µg/mL] | Ratio [13] [M⁻¹ s⁻¹] | MIC [14] [µg/mL] | MIC [15] [µg/mL] | Ratio [16] [M⁻¹ s⁻¹] | Ratio [17] [M⁻¹ s⁻¹]
1 | O=C1N2C[C@@H](CC[C@H]2Cn2ccnn2)N1OS(=O)(=O)[O-].[Na+] | 1200 | 2 | 8 | 280 | 0.25 | 512 | 280 | 8 | 64 | 210 | 0.125 | 16 | 140 | < 0.03 | 8 | 31 | 6.6
2 | O=C1N2C[C@@H](CC[C@H]2Cn2cc(-c3ccccc3)nn2)N1OS(=O)(=O)[O-].[Na+] | 4700 | 4 | 16 | 930 | 0.25 | 64 | 6900 | 8 | 64 | 200 | 0.25 | 128 | 110 | < 0.03 | 8 | 21 | 140
